High-throughput results as filed in PubChem BioAssay.
PABP1 MLLE inh = inhibitors of microRNA-mediated deadenylation, human PABP1 MLLE binding. P11940. GST-MLLE / FITC-PAM2 fluorescence polarization. hit rate 0.36% among 360,000. inhibition, % at 20 µM; in the data active means inhibition above about 35%, passing the limit was not always enough;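 further: plate controls were DMSO wells with GST-MLLE for no effect and wells lacking GST-MLLE protein for full effect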
PABP polyA inh = PABP-poly(A) binding inhibition; hit rate 1% among 290,000; P11940; AID 2014; PABP-poly(A) RNA binding, fluorescence polarization; calls only at 35 µM;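 further: calls also rest on retests at 20 µM and on dose response follow-up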
TCR-CD3 inh = human TCR-CD3 binding inhibition | hit rate 0.37% among 360,000 | TAMRA-labeled TCR probe fluorescence, biochemical | inhibition, % at 9.4 µM | AID 651800; in the data active means inhibition above about 19%;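 further: recombinant mutant TCR 2C K166C tagged with TAMRA read by polarization; 0% = receptor in buffer alone and 100% = receptor with positive control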
RBBP9 inhibitor = human RBBP9 hydrolase inhibition | inhibition, % at 7.94 µM | AID 1515 | O75884 | recombinant RBBP9, FP-Rh probe fluorescence polarization | hit rate 0.2% among 220,000;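 active means inhibition above the campaign mean of all tested compounds plus 3 SD, cut at about 14% in these data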;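 further: plate controls were DMSO wells with RBBP9 for no effect and wells lacking RBBP9 protein for full effect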
Target sequence (O75884 whole entry, looked up): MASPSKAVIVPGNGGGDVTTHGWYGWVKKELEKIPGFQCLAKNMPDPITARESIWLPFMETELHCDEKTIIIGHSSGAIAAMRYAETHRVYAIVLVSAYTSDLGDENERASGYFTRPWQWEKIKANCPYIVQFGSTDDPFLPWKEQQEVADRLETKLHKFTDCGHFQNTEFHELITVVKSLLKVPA
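Test system: recombinant human RBBP9. Quantity: 2.5 µM RBBP9 dispensing solution, before mixing. Detection: FP readout at 525/598 nm. Reagent: Serine-hydrolase probe FP-Rh, 375 nM pre-mixing. Measure: % inhibition. Control set: DMSO-treated enzyme wells and wells lacking RBBP9. Buffer or medium: Tris-NaCl-Pluronic buffer, pH 8.0. Times: preincubation 30 min plus labeling 45 min at 25 °C.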
eIF4H inh = inhibitors of RNA binding by human eIF4H | Q15056 | eIF4H fluorescence polarization binding assay | inhibition, % at 35 µM | hit rate 0.94% among 290,000 | AID 2012;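 further: calls also rest on retests at 20 µM and on dose response follow-up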
An asterisk follows results filed as active; i = inactive; u = inconclusive; x = no result shown; + = active, no number; ! = a repeat was not active. In the library only some 1.6% were active in any assay of this set; here they are far more common. Unless noted, how the calls were made is not given here.

SMILES | PABP1 MLLE inh | PABP polyA inh | TCR-CD3 inh | RBBP9 inhibitor | eIF4H inh
CC(NC(=O)c1ccccc1F)c1nnc(SCC(=O)NC2=NCCS2)n1C (stereo not given) | -2.2 | + | 1.8 | x | 89.6*
COc1ccc(CCNC(=O)CSc2ccc(-c3ccco3)nn2)cc1 | 12.7 | i | 3.0 | -0.9 | 44.5
Cc1cc(N2CCN(CC(C)(C)O)C[C@H]2C)ccc1N1CCN(CC(C)(C)O)[C@@H](C)C1 | x | x | 5.0 | x | x
CCN(CC)c1ccc(/C=N/Nc2nn[nH]n2)cc1 | -123.1 | + | 6.4 | -9.5 | 50.6*
O=C(CCn1c(=S)oc2ccccc21)Nc1ccc(F)cc1 | 6.7 | + | 3.6 | -2.0 | 8.9*
COc1ccc2c(c1)c(CC(=O)Nc1ccc(C(C)=O)cc1)c(C)n2C(=O)c1ccc(Cl)cc1 | -10.0 | + | 17.5 | -6.2 | 52.9*
COc1ccc(NC(=O)c2nn(C34CC5CC(CC(C5)C3)C4)cc2[N+](=O)[O-])cc1 | 7.8 | + | 1.1 | -4.3 | 11.8*
CN(C)c1ccc(N=Cc2ccco2)cc1 | 13.6 | i | x | 2.8 | 38.0
Nc1nc2c(ncn2[C@@H]2O[C@H](C(=O)N[C@H](Cc3ccccc3)C(=O)NCc3ccccc3)[C@@H](O)[C@H]2O)c(=O)[nH]1 | x | x | 0.2 | x | x
O=C(/C=C/c1ccc(F)cc1)Nc1nc2ccccc2[nH]1 | x | + | x | 0.1 | +
CC(=O)O/N=C/c1c(C)c(C=O)n2ccccc12 | -6.3 | + | -4.3 | 1.2 | 21.5
CCOC(=O)C1=C(O)/C(=C/c2ccccn2)SC1=Nc1ccc(Cl)cc1 | -4.4 | i | 8.4 | -5.9 | +
NC(=O)c1c(N)sc2c1CCCCC2 | 12.5 | i | 9.2 | -0.5 | 20.5
COc1ccccc1C(=O)N1CCN(C(=O)[C@@H](Cc2ccccc2)NC(=O)[C@H]2O[C@@H](n3cnc(C(N)=O)n3)[C@H](O)[C@@H]2O)CC1 | x | x | 0.7 | x | x
N#Cc1c(=O)c2nc(NCCCO)ncc2n2c(=O)c3ccccc3[nH]c12 | 16.4 | + | 1.0 | -2.3 | 78.1*
CC(=O)[C@@H]1[C@@H]2C(=O)N(Cc3ccccc3)C(=O)[C@@H]2C2c3ccccc3C=CN21 (stereo not given in full) | 53.3 | + | -3.8 | -3.2 | 95.9*
CC(C)(C)c1ccc(S(=O)(=O)N2CCN(C(=O)C(=O)c3cccc(C(F)(F)F)c3)CC2)cc1 | x | x | 3.6 | x | x
CC12CCC(=O)N1C(C(=O)OCC(=O)Nc1sccc1C#N)CS2 (stereo not given) | 15.3 | + | 10.7 | -8.4 | 63.5*
Cc1ccc(C2NC(=O)c3[nH]nc(-c4ccccc4)c32)cc1 (stereo not given) | x | x | 4.4 | x | x
COCCOC(=O)c1[nH]c2c(c1C)C(=O)CC(c1ccco1)C2 (stereo not given) | 7.0 | i | 13.7 | 5.1 | 83.6*
Cc1noc(/C=C/Nc2ccc(F)cc2F)c1[N+](=O)[O-] | 50.1* | i | 0.2 | -3.7 | 69.8
Fc1cccc(F)c1/C=N/NC(=S)Nc1cccnc1 | 21.6 | i | -2.8 | -0.1 | -2.4
O=S(=O)(CS(=O)(=O)c1ccccc1Br)c1ccccc1Br | x | x | 0.0 | x | x
O=C1NC(=O)c2cc(Br)cc3cccc1c23 | 2.0 | i | 0.2 | -3.4 | 9.4
COc1ccc(CCNC(=O)CSc2ccc(-c3ccncc3)nn2)cc1 | 3.2 | i | -0.8 | -2.2 | 1.1*
SMILES | PABP1 MLLE inh | PABP polyA inh | TCR-CD3 inh | RBBP9 inhibitor | eIF4H inh
O=C(N/N=C\c1ccc([N+](=O)[O-])o1)c1cncc(Br)c1 | -2.2 | + | 18.7 | 3.4 | 70.7*
Cc1cc2ccccc2n1CCNC(=O)Cc1cccc2ccccc12 | 10.9 | i | 67.9* | -5.2 | 54.2
O=C(c1ccco1)N(CCO)Cc1cc2cc3c(cc2[nH]c1=O)OCO3 | -5.2 | i | -4.8 | -0.6 | -4.4
COCCN1Cc2cc(C(=O)OC)c3c(c2C1=O)c1ccccc1n3S(=O)(=O)c1ccc(C)cc1 | x | x | 2.6 | x | x
COc1ccc(CCNC(=O)c2ccc3nc(-c4ccco4)c(-c4ccco4)nc3c2)cc1OC | 38.1* | + | x | -2.9 | 106.0*
Cc1ccc(-n2nc3cc(C)c(N)cc3n2)cc1 | -46.2 | i | -0.4 | 4.1 | -10.8
CC(C)[C@H](NC(=O)c1ccc(Cl)cc1Cl)C(=O)N1CCC[C@H]1C(=O)NCCc1ccccc1Cl | x | x | 3.8 | x | x
CC(C)(C)S(=O)N1C[C@@H]2CC(=O)C(CCO)=C2[C@H]1CCO (stereo not given in full) | x | x | -3.8 | x | x
CCC(=O)NCCn1c(C)cc2ccccc21 | 22.5 | + | x | -7.1 | 106.3*
CS(=O)(=O)N1CCN(C(=S)NCc2ccc(F)cc2)CC1 | -128.5 | i | 2.3 | -4.6 | 12.2
COC(=O)C1=C(C)N(Cc2ccccc2C(F)(F)F)C(=NCc2cc(OC)c(OC)c(OC)c2)NC1CCc1ccccc1 (stereo not given) | x | x | -0.3 | x | x
CCCCCC(=O)NC(NC(=S)Nc1ccc(S(N)(=O)=O)cc1)C(Cl)(Cl)Cl (stereo not given) | 19.5 | + | 2.3 | -9.3 | 61.1*
COc1cc(C(=S)N2CCN(c3cccc(Cl)c3)CC2)ccc1O | 16.9 | i | 5.2 | -0.4 | 14.2
COCCn1c(=N)c(C(=O)NCc2ccco2)cc2c(=O)n3ccccc3nc21 | 29.4 | + | 2.4 | -6.1 | 112.8*
Cc1cccc(-n2nnnc2SCC(=O)c2cc(C)n(Cc3ccco3)c2C)c1 | -93.0 | i | 6.7 | -11.8 | 58.1*
COC(=O)c1ccc(/C=C(\C#N)c2nc3ccccc3s2)cc1 | -11.6 | + | 4.2 | -13.2 | u
[O-][n+]1cc(Cl)cc(Cl)c1 | -4.7 | x | 1.6 | x | x
O=C(O)c1cccc(N2C(=O)C=CC2=O)c1 | 30.7 | x | 2.6 | x | x
COc1ccc(S(=O)(=O)Nc2c(NC3CCCCC3)c3ccccc3oc2=O)cc1Cl | 1.2 | i | 1.4 | x | -4.7
Cc1cc2c(nc1C)CCCN2Cc1ccc(Br)cc1 | x | x | 3.4 | x | x
CCOC(=O)C1=C(O)/C(=C/c2ccc(-c3ccccc3C(=O)O)o2)SC1=Nc1ccc(OC)cc1 | -75.3 | + | 4.4 | 1.9 | 78.4*
O=C(O)c1cc(O)c2c(c1)C(=O)c1cc(O)cc(O)c1C2=O | -9.4 | + | -3.1 | -4.0 | 90.1*
CCc1ccc(S(=O)(=O)/N=C2\C=CC(=O)c3ccccc32)cc1 | x | i | x | 9.8 | -1.1
CC(C)CC(=O)NC(=S)NNC(=O)c1ccc([N+](=O)[O-])cc1 | 8.8 | i | 7.1 | -0.2 | 5.8
CCOC(=O)c1c(OCC)[nH]c2c1cc(O)c1ccccc12 | 25.5 | + | 12.4 | -7.7 | 72.2*
Cc1cc2ccccc2n1CCNC(=O)COc1ccccc1 | 15.5 | + | 5.7 | x | 107.6
Cc1nc([N+](=O)[O-])cn1CC(Cl)Cn1cc([N+](=O)[O-])nc1C | x | x | -1.9 | x | x
CC(=O)Nc1cccc(NC(=O)CSc2ncc(C(=O)Nc3ccc(F)cc3)c(=O)n2C)c1 | 11.1 | x | -5.6 | x | x
